Laboratory results as given in ChEMBL document CHEMBL3856185, “Discovery of a sulfamate-based steroid sulfatase inhibitor with intrinsic selective estrogen receptor modulator properties” (Eur J Med Chem, 2016).

Legend:
[1] = Cytotoxicity against estrogen-sensitive human T47D cells assessed as reduction in cell proliferation at 5 uM after 7 days by MTS assay; format: toxicity, cell-based; settings: 168 h
Method in brief: (§1)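 Seeded 3000 cells/well, 48 h attachment. Compounds diluted from DMSO (final ≤0.1%) in medium, renewed every 2 days for 7 days. Proliferation read by MTS, 4 h at 37 °C, absorbance 490 nm. Control (medium + DMSO) set to 100%. Mean ± SD of triplicates.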

[2] = target: T1, Estrogen receptor (Homo sapiens, UniProt P03372); test: Agonist activity at ERalpha in estrogen-sensitive human T47D cells assessed as cell proliferation at 0.01 uM after 7 days by MTS assay; format: cell-based; settings: 168 h; method in brief: as §1
T1 sequence (P03372 whole entry): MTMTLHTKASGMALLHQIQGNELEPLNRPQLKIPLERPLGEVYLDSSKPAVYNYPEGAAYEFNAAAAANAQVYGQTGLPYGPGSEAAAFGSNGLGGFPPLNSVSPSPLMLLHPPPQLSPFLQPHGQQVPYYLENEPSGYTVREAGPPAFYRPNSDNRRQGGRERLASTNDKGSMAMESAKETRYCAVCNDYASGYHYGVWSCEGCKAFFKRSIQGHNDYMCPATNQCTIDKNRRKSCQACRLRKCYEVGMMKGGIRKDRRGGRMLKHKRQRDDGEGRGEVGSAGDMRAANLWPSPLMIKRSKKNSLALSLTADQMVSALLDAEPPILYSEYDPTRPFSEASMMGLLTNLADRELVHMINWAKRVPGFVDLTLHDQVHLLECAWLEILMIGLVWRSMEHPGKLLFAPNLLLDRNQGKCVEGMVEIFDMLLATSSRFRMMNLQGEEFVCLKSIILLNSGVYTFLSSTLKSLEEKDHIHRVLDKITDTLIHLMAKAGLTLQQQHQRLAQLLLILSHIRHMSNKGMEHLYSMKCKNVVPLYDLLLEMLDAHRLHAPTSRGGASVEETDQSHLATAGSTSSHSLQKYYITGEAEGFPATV

[3] = target: T1, Estrogen receptor; test: Agonist activity at ERalpha in estrogen-sensitive human T47D cells assessed as cell proliferation at 0.1 uM after 7 days by MTS assay; format: cell-based; settings: 168 h; method in brief: as §1
[4] = target: T1, Estrogen receptor; test: Agonist activity at ERalpha in estrogen-sensitive human T47D cells assessed as cell proliferation at 1 uM after 7 days by MTS assay; format: cell-based; settings: 168 h; method in brief: as §1
[5] = target: T2, Estrogen receptor (Homo sapiens) (UniProt P03372); test: Antiestrogenic activity at ERalpha in estrogen-sensitive human T47D cells assessed as blockage of E2 stimulated cell proliferation at 5 uM after 7 days in presence of E2 by MTS assay; format: cell-based
T2 sequence (whole entry): T1 sequence (P03372 whole entry)
Method in brief: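 Estrogen-deprived T-47D cells (RPMI, insulin 50 ng/mL, 5% charcoal-stripped FBS) seeded at 3000 cells/well, attached 48 h. Then treated 7 days with compound plus E2 (0.1 nM), medium renewed every 2 days. DMSO final ≤0.1%. MTS added 4 h, A490. Control (medium + DMSO) = 100%. Mean ± SD of triplicates.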

[6] = Cytotoxicity against human Saos2 cells assessed as reduction in cell proliferation at 5 to 10 uM after 7 days by MTS assay; format: toxicity, cell-based; settings: saos-2, 168 h
Method in brief: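 Saos-2 cells in phenol-red-free McCoy's 5A with 10% charcoal-stripped FBS. Seeded 3000 cells/well, treated after 24 h with compounds from 1 nM to 10 µM (DMSO ≤0.1% final), renewed every 2 days for 7 days. MTS 2 h at 37 °C, absorbance 490 nm. Control (medium + DMSO) = 100%. Mean ± SD of triplicates.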

[7] = Cytotoxicity against estrogen-sensitive human T47D cells assessed as reduction in cell proliferation at 0.01 to 1 uM after 7 days by MTS assay; format: toxicity, cell-based; settings: 168 h; method in brief: as §1
[8] = target: T3, Steryl-sulfatase (Homo sapiens, UniProt P08842); test: Inhibition of steroid sulfatase (unknown origin) expressed in HEK293 cells assessed as reduction in transformation of [3H]-E1S to E1 after 2 hrs by liquid scintillation counting; format: cell-based
T3 sequence (P08842 whole entry): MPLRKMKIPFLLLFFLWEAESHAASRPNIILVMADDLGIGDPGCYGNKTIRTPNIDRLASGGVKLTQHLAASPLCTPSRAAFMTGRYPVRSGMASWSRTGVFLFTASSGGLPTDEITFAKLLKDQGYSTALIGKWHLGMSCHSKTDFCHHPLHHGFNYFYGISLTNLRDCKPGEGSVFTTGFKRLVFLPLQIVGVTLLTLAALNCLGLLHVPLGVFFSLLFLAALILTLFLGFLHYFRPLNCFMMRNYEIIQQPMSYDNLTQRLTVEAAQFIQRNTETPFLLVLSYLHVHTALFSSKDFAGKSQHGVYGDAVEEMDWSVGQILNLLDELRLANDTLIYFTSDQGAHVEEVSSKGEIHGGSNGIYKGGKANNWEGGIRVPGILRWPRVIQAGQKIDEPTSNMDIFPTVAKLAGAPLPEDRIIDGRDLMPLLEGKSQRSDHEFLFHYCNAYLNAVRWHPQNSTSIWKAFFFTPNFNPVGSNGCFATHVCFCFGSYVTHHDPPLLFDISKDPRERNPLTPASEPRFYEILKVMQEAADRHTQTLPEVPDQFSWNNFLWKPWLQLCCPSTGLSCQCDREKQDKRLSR
Method in brief: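 Homogenate of STS-overexpressing HEK-293 cells (lysed by 5 freeze (−80 °C)/thaw (4 °C) cycles) incubated 2 h at 37 °C with inhibitors 0.01–1 µM and [3H]-E1S 9 nM adjusted to 1 µM with E1S, in Tris-acetate pH 7.4 with 5 mM EDTA, 10% glycerol. Xylene extraction separated E1 from E1S; scintillation counting; % inhibition vs no-inhibitor control; IC50 from curve; triplicates, mean ± SD.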

Row | Activity [5] [%] | SMILES | Activity [1] | Activity [2] [%] | Activity [3] [%] | Activity [4] [%] | Activity [6] | Activity [7] | IC50 [8] [nM]
1 | – | COc1ccc(CN(Cc2ccc(C(=O)N3CCc4ccc(OS(N)(=O)=O)cc4C3)cc2)Cc2ccccn2)cc1 | Toxic | – | – | – | – | – | –
2 | – | O=C(c1ccc(CN(CCN2CCOCC2)Cc2ccco2)cc1)N1CCc2ccc(O)cc2C1 | – | 108.2 | 105.9 | 118.8 | – | – | –
3 | – | O=C(c1ccc(CN(Cc2ccc(O)cc2)Cc2ccco2)cc1)N1CCc2ccc(O)cc2C1 | – | 108.2 | 138 | 200.3 | – | – | –
4 | 84 | Cc1ccc(CN(Cc2ccc(C(=O)N3CCc4ccc(O)cc4C3)cc2)Cc2ccco2)s1 | – | 97.1 | 103.2 | 96.8 | Toxic | Non-Toxic | –
5 | – | O=C(c1ccc(CN(CCCn2ccnc2)Cc2ccccn2)cc1)N1CCc2ccc(O)cc2C1 | – | 102.8 | 112.9 | 39.2 | – | – | –
6 | – | Cc1ccc(CN(Cc2ccc(C(=O)N3CCc4ccc(O)cc4C3)cc2)Cc2ccccn2)s1 | – | 100.6 | 105.4 | 78.9 | – | – | –
7 | – | Cc1ccc(CN(Cc2ccc(C(=O)N3CCc4ccc(OS(N)(=O)=O)cc4C3)cc2)Cc2ccco2)s1 | Toxic | – | – | – | Toxic | – | 8.9
8 | – | O=C(c1ccc(CN(Cc2ccccn2)Cc2ccccc2OCCCN2CCCCC2)cc1)N1CCc2ccc(O)cc2C1 | – | 102.8 | 99.8 | 37.1 | – | – | –
9 | – | O=C(c1ccc(OCCN2CCCCC2)cc1)c1c(-c2ccc(O)cc2)sc2cc(O)ccc12 [RALOXIFENE] | Toxic | – | – | – | Toxic | – | –
10 | – | O=C(c1ccc(CN(Cc2ccc(OCCCN3CCCCC3)cc2)Cc2ccccn2)cc1)N1CCc2ccc(O)cc2C1 | – | 105.9 | 104.5 | 60.7 | – | – | –
11 | – | COc1ccc(CN(Cc2ccc(C(=O)N3CCc4ccc(O)cc4C3)cc2)Cc2ccccn2)cc1 | Toxic | 105.6 | 104.6 | 100.9 | – | Non-Toxic | –
12 | – | O=C(c1ccc(CN(Cc2ccco2)Cc2ccccc2OCCCN2CCCCC2)cc1)N1CCc2ccc(O)cc2C1 | – | 96.8 | 105.9 | 0 | – | – | –
13 | – | O=C(c1ccc(CN(Cc2ccc(Br)cc2)Cc2ccco2)cc1)N1CCc2ccc(O)cc2C1 | – | 106.3 | 109.4 | 59.2 | – | – | –
14 | – | O=C(c1ccc(CN(Cc2ccccn2)Cc2ccco2)cc1)N1CCc2ccc(O)cc2C1 | – | 104.1 | 103.2 | 103.5 | – | Non-Toxic | –
15 | – | COc1cc2c(cc1OS(N)(=O)=O)CC[C@@H]1[C@@H]2CC[C@@]2(C)[C@H]1CC[C@@]2(O)Cc1ccccc1 | – | – | – | – | – | – | 0.05
16 | – | O=C(c1ccc(CN(CCCn2ccnc2)Cc2ccco2)cc1)N1CCc2ccc(O)cc2C1 | – | 94.9 | 98.5 | 114.6 | – | – | –
17 | – | O=C(c1ccc(CN(Cc2ccc(OCCCN3CCCCC3)cc2)Cc2ccco2)cc1)N1CCc2ccc(O)cc2C1 | – | 95.6 | 119.7 | 133.7 | – | – | –
18 | – | NS(=O)(=O)Oc1ccc2c(c1)CN(C(=O)c1ccc(CN(Cc3ccccn3)Cc3ccco3)cc1)CC2 | Toxic | – | – | – | – | – | –
